Test results: ChEMBL document CHEMBL4334422, “Toxicities and beneficial protection of H2S donors based on nonsteroidal anti-inflammatory drugs” (Medchemcomm, 2019)
The source made the active and inactive calls. The calls are words filed in the database; no cut-off is given here.

Experiments:
[1] = Toxicity in Wistar kyoto rat assessed as ketone body level in urine at 0.01 mmol/kg, ip administered for 14 days (reference value: 4 umol/L); assay type: organism-based; details: in vivo, 336 h
In short: (§1)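 Normal WKY rats, 6 per group, received an intraperitoneal injection once daily for 14 consecutive days. The compound was dissolved in 10% 1,3-propanediol, and controls received an equal volume of vehicle. Urine was collected in metabolic cages during dosing. At the end, blood was drawn from the eyeball for haematology, and urinalysis values were compared with the vehicle group.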

[2] = Half life of compound in pH 7.4 phosphate buffer at 40 mM in presence of TECP or cysteine by methylene blue dye based UV-Vis spectrophotometric method; assay type: physicochemical; details: phosphate buffer with TECP or cysteine
In short: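 A 40 mM compound solution in pH 7.4 phosphate buffer was mixed with TECP or L-cysteine (1.0 mM) as promoter. Aliquots were mixed with methylene blue reagent, and after 20 min absorbance was read at 670 nm. H₂S was quantified against a Na₂S standard curve, and concentration-versus-time release curves were plotted to give half-lives.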

[3] = Toxicity in Wistar kyoto rat assessed as leukocyte count in blood at 0.01 mmol/kg, ip administered for 14 days (reference value: 6.88 10^9/L); assay type: organism-based; details: in vivo, 336 h; in short: as §1
[4] = tested on: H9c2; experiment: Cytotoxicity against rat H9c2 cells assessed as reduction in cell viability at 10 to 80 uM incubated for 24 hrs; assay type: cell-based; details: h9c2, 24 h
In short: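 Rat cardiac H9c2 cells were grown in DMEM with 10% FBS and penicillin/streptomycin at 37 °C and 5% CO₂. They were seeded at 5×10⁴ cells/mL and allowed to adhere for 8 h. Cells were exposed to 10, 40 or 80 µM compound for 24 h, and survival was compared with untreated cells.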

[5] = tested on: H9c2; experiment: Cytoprotective activity against H2O2-induced toxicity in rat H9c2 cells assessed as increase in cell viability at 10 to 80 uM pretreated with compound followed by H2O2 addition and measured after 8 hrs relative to control; assay type: functional
In short: (§2)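 H9c2 cells were injured with H₂O₂ (400 µM) for 1, 4 or 8 h to give light, medium and heavy damage, in the presence of compound at 10–80 µM. Acetaminophen or ibuprofen served as controls. Viability was measured as mean ± SD of three experiments. SOD and MDA contents were measured as mean ± SD of four experiments. Morphology was assessed by Giemsa staining under light microscopy.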

[6] = Toxicity in Wistar kyoto rat assessed as proportion in urine at 0.01 mmol/kg, ip administered for 14 days (reference value: 1.01); assay type: organism-based; details: in vivo, 336 h; in short: as §1
[7] = tested on: H9c2; experiment: Cytoprotective activity against H2O2-induced toxicity in rat H9c2 cells assessed as increase in SOD level at 10 to 80 uM pretreated with compound followed by H2O2 addition and measured after 8 hrs; assay type: functional, cell-based; in short: as §2
[8] = Toxicity in Wistar kyoto rat assessed as nitrite level in urine at 0.01 mmol/kg, ip administered for 14 days; assay type: organism-based; details: in vivo, 336 h; in short: as §1
[9] = tested on: H9c2; experiment: Cytoprotective activity against H2O2-induced toxicity in rat H9c2 cells assessed as increase in cell viability pretreated with compound followed by H2O2 addition and measured after 1 hrs relative to control; assay type: functional; in short: as §2
[10] = tested on: H9c2; experiment: Cytoprotective activity against H2O2-induced toxicity in rat H9c2 cells assessed as decrease in MDA level pretreated with compound followed by H2O2 addition and measured after 8 hrs; assay type: functional, cell-based; in short: as §2
[11] = Toxicity in Wistar kyoto rat assessed as neutrophil ratio in blood at 0.01 mmol/kg, ip administered for 14 days (reference value: 54.7%); assay type: organism-based; details: in vivo, 336 h; in short: as §1
[12] = Toxicity in Wistar kyoto rat assessed as bilirubin level in urine at 0.01 mmol/kg, ip administered for 14 days (reference value: 10 umol/L); assay type: organism-based; details: in vivo, 336 h
In short: (§3)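 Normal WKY rats (6 per group) received compound in 10% 1,3-propanediol intraperitoneally daily for 14 days. Controls received an equal volume of vehicle. Urine was collected in metabolic cages throughout dosing. At the end of dosing, blood was taken from the eyeball for haematology, and urine parameters were analysed.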

[13] = Toxicity in Wistar kyoto rat assessed as monocyte ratio in blood at 0.01 mmol/kg, ip administered for 14 days (reference value: 0.5%); assay type: organism-based; details: in vivo, 336 h; in short: as §1
[14] = Toxicity in Wistar kyoto rat assessed as occult blood cells level in urine at 0.01 mmol/kg, ip administered for 14 days (reference value: 10 /uL); assay type: organism-based; details: in vivo, 336 h; in short: as §1
[15] = Toxicity in Wistar kyoto rat assessed as glucose in urine at 0.01 mmol/kg, ip administered for 14 days; assay type: organism-based; details: in vivo, 336 h; in short: as §3
[16] = Toxicity in Wistar kyoto rat assessed as eosinophil ratio in blood at 0.01 mmol/kg, ip administered for 14 days (reference value: 1.8%); assay type: organism-based; details: in vivo, 336 h; in short: as §3
[17] = Toxicity in Wistar kyoto rat assessed as red blood cell count in blood at 0.01 mmol/kg, ip administered for 14 days (reference value: 6.83 10^12/L); assay type: organism-based; details: in vivo, 336 h; in short: as §1
[18] = Toxicity in Wistar kyoto rat assessed as urine pH at 0.01 mmol/kg, ip administered for 14 days (reference value: 8.4); assay type: organism-based; details: in vivo, 336 h; in short: as §1
[19] = Toxicity in Wistar kyoto rat assessed as urobilinogen level in urine at 0.01 mmol/kg, ip administered for 14 days (reference value: 1 umol/L); assay type: organism-based; details: in vivo, 336 h; in short: as §1
[20] = tested on: H9c2; experiment: Cytoprotective activity against H2O2-induced toxicity in rat H9c2 cells assessed as increase in cell viability at 80 uM pretreated with compound followed by H2O2 addition and measured after 1 hrs relative to control; assay type: functional; in short: as §2
[21] = Toxicity in Wistar kyoto rat assessed as leukocyte in urine at 0.01 mmol/kg, ip administered for 14 days (reference value: 10 ca cells/uL); assay type: organism-based; details: in vivo, 336 h; in short: as §1
[22] = Toxicity in Wistar kyoto rat assessed as protein level in urine at 0.01 mmol/kg, ip administered for 14 days (Rvb =0 g/L); assay type: organism-based; details: in vivo, 336 h; in short: as §1
[23] = Toxicity in Wistar kyoto rat assessed as Vc in urine at 0.01 mmol/kg, ip administered for 14 days; assay type: organism-based; details: in vivo, 336 h; in short: as §3
[24] = Toxicity in Wistar kyoto rat assessed as hemoglobin count in blood at 0.01 mmol/kg, ip administered for 14 days (reference value: 138 g/L); assay type: organism-based; details: in vivo, 336 h; in short: as §3
[25] = Toxicity in Wistar kyoto rat assessed as lymphocyte ratio in blood at 0.01 mmol/kg, ip administered for 14 days (reference value: 42.1%); assay type: organism-based; details: in vivo, 336 h; in short: as §1
[26] = Toxicity in Wistar kyoto rat assessed as basophilic ratio in blood at 0.01 mmol/kg, ip administered for 14 days (reference value: 2.2%); assay type: organism-based; details: in vivo, 336 h; in short: as §3
[27] = Toxicity in Wistar kyoto rat assessed as platelet count in blood at 0.01 mmol/kg, ip administered for 14 days (reference value: 670 10^9/L); assay type: organism-based; details: in vivo, 336 h; in short: as §1
[28] = tested on: Rattus norvegicus; experiment: Antihypertensive activity in spontaneously hypertensive Wistar kyoto rat assessed as reduction in systolic arterial pressure at 20 mg/kg, ip administered for 6 hrs and measured every 30 mins post treatment by tail-cuff method; assay type: functional
In short: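 Male SHRs (8 weeks, 300 ± 25 g; 6 per group), given compound intraperitoneally once daily at 8 am in 0.5% (w/v) sodium carboxymethyl cellulose/DMSO 3/1 (v/v), 2 mL·kg⁻¹. Vehicle-treated SHR and WKY controls. SBP, DBP and heart rate were measured by tail-cuff on awake, restrained rats before dosing, then every 30 min for 6 h. Values are mean ± SD of four independent experiments.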

half-life at 40000 µM [2] | SMILES | Activity [1] | Activity [3] | Activity [4] | Activity [5] | Ratio [6] | Activity [7] | Activity [8] | Activity [9] | Activity [10] | Activity [11] | Activity [12] | Activity [13] | Activity [14] | Activity [15] | Activity [16] | Activity [17] | pH [18] | Activity [19] | Activity [20] | also measured
20.1 min | CC(C)Cc1ccc(C(C)C(=O)Oc2ccc(C(N)=S)cc2)cc1 (stereo not drawn) | Non-Toxic | 1.72 ×10⁹ /L | Non-Toxic | < 5% | 1.005 | Active | Non-Toxic | Dose-dependent effect | Dose-dependent effect | 44.4% | 17 µmol/L | 1.8% | Non-Toxic | Non-Toxic | 1% | 5.5 ×10¹² /L | 7.5 | 16 µmol/L | 11.9% | Activity [21]: 70 µL⁻¹; Activity [22]: 3 g/L; Activity [23]: Non-Toxic; Activity [24]: 119 g/L; Activity [25]: 52.8%; Activity [26]: 0%; Activity [27]: 161 ×10⁹ /L
1.4 min | CC(C)Cc1ccc(C(C)C(=O)Oc2ccc(-c3cc(=S)ss3)cc2)cc1 (stereo not drawn) | 500 µmol/L | 3.27 ×10⁹ /L | Non-Toxic | < 5% | 1.005 | Active | Toxic | Dose-dependent effect | Dose-dependent effect | 35.9% | 50 µmol/L | 0.9% | Non-Toxic | Non-Toxic | 2.6% | 5.9 ×10¹² /L | 7.5 | 66 µmol/L | 9.4% | Activity [28]: 136.7 mmHg; Activity [21]: 500 µL⁻¹; Activity [22]: 3 g/L; Activity [23]: Non-Toxic; Activity [24]: 136 g/L; Activity [25]: 60.4%; Activity [26]: 0.2%; Activity [27]: 114 ×10⁹ /L
14.1 min | CC(=O)Nc1ccc(OC(=O)CCCCC2CCSS2)cc1 (stereo not drawn) | 4000 µmol/L | 2.89 ×10⁹ /L | Non-Toxic | 8.6% | 1.005 | Active | Non-Toxic | Dose-dependent effect | Dose-dependent effect | 31.7% | 12 µmol/L | 1.3% | 80 µL⁻¹ | Non-Toxic | 2.6% | 6.08 ×10¹² /L | 7.5 | 3.3 µmol/L | 13.3% | Activity [28]: 127.6 mmHg; Activity [21]: Non-Toxic; Activity [22]: 3.2 g/L; Activity [23]: Non-Toxic; Activity [24]: 135 g/L; Activity [25]: 64.2%; Activity [26]: 0.2%; Activity [27]: 194 ×10⁹ /L
